Rows were chosen to be rich in hits. Some 1.6% of all compounds tested hit in one or more screens of this group.
CSN inh: inhibitors of CSN-mediated cullin deneddylation, primary screen, biochemical, fluorescence polarization, uHTS. COP9 signalosome complex subunit 5 (Homo sapiens), Q92905. Purified CSN, SCF-Nedd8-OG deneddylation. inhibition, % at 12.5 µM. hit rate 0.38% among 360,000;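 active = pattern-corrected inhibition above about 35%, with an unprinted fluorescence ratio check between 0.5 and 1.5, limit read from the data, passing the limit was not always enough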
Target sequence (Q92905 whole entry, looked up, one chain of several): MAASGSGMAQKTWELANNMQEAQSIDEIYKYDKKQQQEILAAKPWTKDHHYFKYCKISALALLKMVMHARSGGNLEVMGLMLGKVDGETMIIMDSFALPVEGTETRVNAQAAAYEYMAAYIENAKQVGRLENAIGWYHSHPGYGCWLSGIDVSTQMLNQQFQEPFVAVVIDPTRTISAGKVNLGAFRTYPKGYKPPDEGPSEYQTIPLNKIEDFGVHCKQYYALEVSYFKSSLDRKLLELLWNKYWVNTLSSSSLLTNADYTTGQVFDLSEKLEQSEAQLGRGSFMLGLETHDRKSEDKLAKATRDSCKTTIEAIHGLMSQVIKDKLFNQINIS
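Material: purified human Csn5 enzyme expressed in HEK293T cells / Medium: Tris buffer pH 7.5, NaCl, DTT, Tween-20, trehalose, ovalbumin / Compound dosing: 12.5 µM single point / Schedule: 90 min incubation of compound, enzyme and substrate at room temperature / Signal: fluorescence polarization of the substrate / Control set: no-enzyme wells high, enzyme-with-substrate wells low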
Rpn11 inh: Rpn11 (PSMD14) deubiquitinase inhibitors, primary screen, biochemical, fluorescence polarization, uHTS; hit rate 0.59% among 360,000; 26S proteasome non-ATPase regulatory subunit 14 (Homo sapiens), O00487; inhibition, % at 20 µM; AID 588493, 2011; human 26S proteasome, Ub4-pepOG fluorescence polarization; 20S core pre-blocked with epoxomicin;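 active = inhibition at 20 µM, scaled to each plate's controls, above about 33%, limit read from the data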
TPT1 inh: Candida albicans TPT1 enzyme inhibitors, primary screen, biochemical, fluorescence polarization | recombinant caTPT1, FP RNA substrate dephosphorylation | AID 1962, 2009 | hit rate 0.81% among 300,000 | inhibition, % at 5 µM;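 active = inhibition above the mean of all tested compounds plus 3 SD, set per screening campaign, cut at about 24% in these data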
SENP1 FRET inh: human SENP1 catalytic domain inhibitors, primary screen, biochemical, FRET, uHTS. recombinant SENP1 catalytic domain, CyPet-SUMO1-YPet FRET cleavage. inhibition, % at 10 µM. hit rate 0.21% among 360,000;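 active = inhibition at least 30% at 10 µM, raw YFP signal under a set limit, fluorescence ratio 0.5 to 1.5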
Target sequence (Q9P0U3 419-644 limits assumed): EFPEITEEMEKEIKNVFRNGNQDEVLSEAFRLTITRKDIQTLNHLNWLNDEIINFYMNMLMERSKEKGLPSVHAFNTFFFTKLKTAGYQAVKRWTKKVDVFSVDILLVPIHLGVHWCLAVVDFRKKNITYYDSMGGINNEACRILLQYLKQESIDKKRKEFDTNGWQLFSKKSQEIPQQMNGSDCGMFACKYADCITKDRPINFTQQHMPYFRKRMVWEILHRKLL
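Test system: human SENP1 catalytic domain; medium: Tris pH 8 buffer plus EDTA, NaCl, BME, BSA, NP40, catalase; incubation: 50 min reaction at room temperature; technique: FRET, CFP and YFP emission; controls: no-enzyme low control and enzyme-plus-DMSO high control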
HNF4A DNA FP: change in binding of human HNF4A to DNA, primary screen, biochemical, fluorescence polarization, FITC-DNA; Hepatocyte nuclear factor 4-alpha (Homo sapiens), P41235; 1 h; activity change, % at 10 µM; hit rate 0.3% among 360,000; AID 1224865, 2016; in the data active = activity change above about 30%, passing the limit was not always enough
Large screens that a line does not name were inactive; ! = not confirmed by another sample.

CC(C)c1ccc(CN2CCC2(C)C(=O)Nc2cnc3ccccc3c2)cc1 (centres undefined)	none (no result: TPT1 inh)
CCCC(/C=C/c1ccc(OC(C)=O)cc1)=C1/c2ccccc2C(=O)N1c1ccccc1	none (no result: TPT1 inh)
CN(C)CCN(Cc1ccccc1)C(=O)c1[nH]c(C(F)(F)F)nc1-c1ccccc1	none (no result: TPT1 inh)
CC1CCN(C(=O)CCNS(=O)(=O)c2ccc3c(c2)oc(=O)n3C)CC1	none
CCN(CC)CCOC(=O)c1ccc(NC(=O)CCCN2C(=O)S/C(=C/c3ccc(OC)cc3)C2=S)cc1	Rpn11 inh 68
Cc1cc(C)n(/N=C/c2c[nH]c3ccccc23)c(=O)c1C#N	none
CC(=O)[C@H]1[C@H]([C@H](O)[C@H](O)CO)O[C@](O)(C(=O)O)C[C@@H]1O	none
COc1ccc(CC(=O)Nc2ccc(-c3noc(-c4cc(OC)c(OC)c(OC)c4)n3)cc2)cc1	none
CCOC(=O)C1=C(c2ccccc2)NC(=O)NC1c1ccc(N(C)C)cc1 (centres undefined)	none
COc1ccc(C(=S)N2CCN(c3ccccc3C)CC2)cc1	none
Cc1ccc2[nH]c(=O)c3cc(C(=O)N(C)C4CCCCC4)sc3c2c1	none
Cc1cccc2cc(/C=C3\N=C(c4ccccc4)OC3=O)c(N3CCOCC3)nc12	Rpn11 inh 40
CN1CCS/C1=C\C=C1/SC(=S)N(CC(=O)O)C1=O	SENP1 FRET inh 68 (not shown: Rpn11 inh, TPT1 inh)
N#C/C(=C(/O)c1ccccc1F)c1nc2cc(C(F)(F)F)ccc2s1	Rpn11 inh 33
COc1ccccc1-[n+]1c(C)cc(/C=C2\Sc3ccccc3N2C)cc1C	TPT1 inh 123, HNF4A DNA FP 55 (not shown: Rpn11 inh)
CC1(C(=O)Nc2cccc(-n3cnnn3)c2)Cc2ccccc2C(=O)O1 (centres undefined)	CSN inh 101 (no result: TPT1 inh)
CCOC(=O)c1cc(-c2ccccc2)sc1NC(=S)Nc1cc(C)ccn1	HNF4A DNA FP 47 (not shown: Rpn11 inh)
COc1nnc(-c2ccc(N3CCCCC3)c(N)c2)c2ccccc12	CSN inh 110
Cc1cc(C(=O)O)ccc1-c1ccc(/C=C2\SC(=O)N(CC(=O)Nc3ccc4c(c3)OCO4)C2=O)o1	HNF4A DNA FP 36 (no result: TPT1 inh)
CCOC(=O)c1cc(-c2ccc(OC)cc2OC)nn1-c1ccc(C(=O)O)cc1	none
Cc1ccc(S(=O)(=O)Nc2cccnc2Oc2ccc(Cl)cc2)cc1	none
CN1CCN(C(=O)CN(C2CCCCC2)S(=O)(=O)c2ccccc2)CC1	none (no result: TPT1 inh)
O=S(=O)(c1ccc(F)cc1)N1CCc2ccccc21	CSN inh 48, HNF4A DNA FP 76
CCCCCCCCC(=O)c1c(OC)oc(C=O)cc1=O	CSN inh 68 (not shown: Rpn11 inh, TPT1 inh)
C[C@H]1CN([C@@H](C)CO)C(=O)CCCn2cc(nn2)CO[C@@H]1CN(C)C(=O)Oc1ccccc1	CSN inh 100 (no result: TPT1 inh)
Cc1ccc(C)c(NC(=S)Nc2cccc3cnccc23)c1	CSN inh 36
CSCCC(=O)N1CCC(n2nccc2NC(=O)CCCc2ccccc2)CC1	none
Cc1cc(C(=O)Nc2cccc(O)c2)c(C)o1	HNF4A DNA FP 60
CC(C)(C)c1cc[n+](-c2[nH]c(=O)sc2/C=N/NC([S-])=Nc2ccccc2)cc1	SENP1 FRET inh 46
CCCCn1c(N)c(S(=O)(=O)c2ccc(C)cc2)c2nc3ccccc3nc21	CSN inh 39
O=C(O)c1ccc(N2C(=O)/C(=C/c3ccc(-c4ccc([N+](=O)[O-])cc4)o3)C=C2c2ccccc2)cc1	Rpn11 inh 78
CC(=O)N1CCN(c2ccc(C(N)=O)cc2[N+](=O)[O-])CC1	none
Cc1c(NS(=O)(=O)c2ccc3c(c2)Cc2ccccc2-3)c(=O)n(-c2ccccc2)n1C	none
O=C(O)C(=O)/C(=C\c1ccc([N+](=O)[O-])cc1)c1ccc2ccccc2n1	none
NC(=O)c1c(NC(=O)CSc2nnc(-c3ccco3)n2-c2ccccc2)sc2c1CCC2	CSN inh 36
CCNC(=O)C12CCC(C)(C(=O)O1)C2(C)C (centres undefined)	none
CCc1ccc(C2=NN(S(C)(=O)=O)C(c3cccs3)C2)cc1 (centres undefined)	HNF4A DNA FP 92
Cc1ccc(NC(=O)CSc2nnc(CNC(=O)c3ccco3)n2C)cc1C	CSN inh 43
Cc1ccc(S(=O)(=O)N2[C@@H](CO)CO[C@H]2CC(=O)c2ccc(F)cc2)cc1	none (no result: Rpn11 inh, TPT1 inh)
CN(C)c1ccc(/C=C/c2ccc3c4ccccc4ccc3[n+]2-c2ccccc2)cc1	CSN inh 57 (no result: TPT1 inh)
O=C1C2C(c3ccccc3)C=CC(c3ccccc3)C2C(=O)N1c1ccncc1 (centres undefined)	none
Cc1ccccc1Cn1cccc1/C=C1/C(=N)N2C=CSC2=NC1=O	CSN inh 41 (not shown: Rpn11 inh)
O=c1c2c(-c3ccco3)csc2nc(SCc2cn3cccnc3n2)n1-c1ccccc1	CSN inh 46
Cn1c2c(c(=O)n(C)c1=O)C(C(F)(F)F)(C(F)(F)F)N=C(CCC1CCCCC1)N2	CSN inh 54
COC(=O)c1c(NC(=O)CN2C(=O)C(=O)N(C(C)C)C2=O)sc(C)c1C	none (no result: TPT1 inh)
O=C(O)C(=O)/C(=C\c1ccccc1)c1ccc2ccccc2n1	TPT1 inh 30
N[C@@H](Cc1cc(I)c(Oc2cc(I)c(O)c(I)c2)c(I)c1)C(=O)O	none (no result: CSN inh, Rpn11 inh, SENP1 FRET inh, HNF4A DNA FP)
Cn1c(=O)c2[nH]c(Cc3cccc4ccccc34)nc2n(C)c1=O	none (no result: TPT1 inh)
Cc1ccccc1NC(=S)Nc1cccc2cnccc12	none
COc1cc(/C=N\Nc2ccc([N+](=O)[O-])cc2)ccc1OCC(=O)Nc1ccc(C)c(C)c1	none (not shown: Rpn11 inh, TPT1 inh)
O=C1NC[C@H](CC2CCCCC2)N(CCC23CC4CC(CC(C4)C2)C3)C1=O	CSN inh 66 (no result: Rpn11 inh, TPT1 inh)
CN(C)CCNC(=O)c1ccc(-c2cnn(C)c2)c2ccoc12	none (no result: TPT1 inh)
CCOC(=O)c1cc(-c2ccccc2)sc1NC(=O)C(C)(C)C	none
COc1ccc(Cn2nnnc2C(c2cccs2)N2CCN(c3ccccc3)CC2)cc1 (centres undefined)	none
CN(C)CCCn1c(N)c(S(=O)(=O)c2ccccc2)c2nc3ccccc3nc21	none
COc1ccc(/C=C/C(=O)OCC(=O)Nc2ccc(N3CCOCC3)cc2)cc1	none
Cc1cc(C)nc(N/N=C/C2=C(N3CCOCC3)C(=C\c3ccc(Cl)cc3)/CC2)n1	none
O=C(Nc1ccccc1-c1nc2ccccc2[nH]1)c1ccc(N2C(=O)CCC2=O)cc1	CSN inh 54, HNF4A DNA FP 85 (not shown: Rpn11 inh)
COc1ccc(NC(=O)CN(C)S(=O)(=O)c2ccccc2)c([N+](=O)[O-])c1	HNF4A DNA FP 39
Cc1ccc(NC(=S)Nc2cccc3cnccc23)cc1C	CSN inh 37
Cc1ccc(S(=O)(=O)Nc2ccc3cc([N+](=O)[O-])ccc3c2[N+](=O)[O-])cc1	SENP1 FRET inh 53 (no result: TPT1 inh)
